ChEMBL document CHEMBL4765352, “Discovery of AdipoRon analogues as novel AMPK activators without inhibiting mitochondrial complex I” (Eur J Med Chem, 2020)
Activity calls are given as the source filed them. The calls are words filed in the database; no cut-off is given here.

How the values were obtained:
C2C12 [1] = experiment: Activation of AMPK in mouse C2C12 cells assessed as increase in AMPK phosphorylation at Thr172 residue at 10 uM measured after 2 hrs by Western blot analysis; type: cell-based; conditions: filed as activator
Outline: (§1)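 C2C12 myoblasts differentiated in DMEM with 2% horse serum for 5-7 days until myotubes formed. Treated for 2 h, either at 10 μM or across a concentration range, or at 10 μM over a time course. RIPA lysates (~30 µg protein) blotted for p-AMPK/AMPK and p-ACC/ACC, detected by ECL. The p-AMPK/AMPK ratio is expressed as fold of the DMSO vehicle.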

C2C12 [2] = experiment: Activation of AMPK in mouse C2C12 cells assessed as increase in ACC phosphorylation measured after 2 hrs by Western blotting analysis; type: cell-based; conditions: filed as activator, dose 0.1-20 µM; outline: as §1
HepG2 [3] = experiment: Activation of AMPK in human HepG2 cells assessed as increase in ACC phosphorylation at 1 to 20 uM measured after 2 to 12 hrs by Western blotting analysis; type: cell-based; conditions: filed as activator, dose 1-20 µM, time 2-12 hrs
Outline: (§2)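 HepG2 and HuH-7 cells in medium with 10% FBS and penicillin/streptomycin at 37 °C, 5% CO₂. Treated with a range of concentrations for 2 h, or with 10 μM over a time course. Cells lysed in RIPA buffer with protease/phosphatase inhibitors; ~30 µg protein per lane blotted for p-AMPK, AMPK, p-ACC, ACC, with GAPDH or β-actin as loading control. Detected by ECL.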

Huh-7 = experiment: Activation of AMPK in human HuH-7 cells assessed as increase in ACC phosphorylation at 1 to 20 uM measured after 2 to 12 hrs by Western blotting analysis; type: cell-based; conditions: filed as activator, dose 1-20 µM, time 2-12 hrs; outline: as §2
Homo sapiens = species: Homo sapiens; experiment: Activation of AMPK alpha1/beta1/gamma1 (unknown origin)
[4] = Inhibition of bovine heart mitochondrial complex 1 at 5 to 20 uM measured every minute for 2 hrs by microplate reader based assay; type: tissue-based, Bos taurus; conditions: cattle, dose 5-20 µM
Outline: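 Bovine heart mitochondria in detergent were captured on a complex I antibody-coated plate for 2 h at room temperature. Phospholipids were added, then complex I solution with compound, rotenone control or DMSO. NADH oxidation was followed as the fall in A340, read every minute for at least 2 h at 30 °C.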

C2C12 [5] = experiment: Activation of AMPK in mouse C2C12 cells with SiRNA-induced LKB1 knock down assessed as increase in AMPK phosphorylation; type: cell-based
C2C12 [6] = experiment: Activation of AMPK in mouse C2C12 cells assessed as increase in AMPK phosphorylation in presence of CaMKKbeta inhibitor STO-609; type: cell-based; conditions: filed as activator
A549 = experiment: Cytotoxicity against human A549 cells assessed as reduction in cell viability at 5 to 20 uM incubated for 72 hrs by MTT assay; type: cell-based; conditions: a549, 72 h, dose 5-20 µM
Outline: (§3)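 MTT viability assay in C2C12, HepG2 and A549 cells. Exposure was 24 h or 72 h for C2C12 and 72 h for HepG2 and A549. Three replicates per group, compared with the 0 μM group by Student's t test.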

HepG2 [7] = experiment: Cytotoxicity against human HepG2 cells assessed as reduction in cell viability at 10 to 20 uM incubated for 72 hrs by MTT assay; type: cell-based; conditions: hepg2, 72 h, dose 10-20 µM; outline: as §3
[8] = Metabolic stability in human liver microsomes assessed as compound remaining preincubated for 5 mins followed by NADPH addition and measured up to 45 mins by LC/MS analysis; type: ADME, Microsome; conditions: time 50 min, read-out: Stabilty
Outline: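 Compound was preincubated with mouse (ICR/CD-1) or human liver microsomes in potassium phosphate buffer at 37 °C for 5 min, then NADPH was added to start the reaction. Samples were quenched with acetonitrile containing tolbutamide internal standard at 0, 5, 15, 30 and 45 min. Parent compound measured by LC/MS; ketanserin served as control.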

[9] = Metabolic stability in ICR/CD-1 mouse liver microsomes assessed as intrinsic clearance preincubated for 5 mins followed by NADPH addition and measured up to 45 mins by LC/MS analysis; type: ADME, Microsome; conditions: time 50 min, read-out: CLH
Outline: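 Compound and liver microsomes in preheated potassium phosphate buffer, held at 37 °C for 5 min. Reaction started with NADPH and stopped at 0, 5, 15, 30 and 45 min with acetonitrile containing tolbutamide internal standard. Samples centrifuged at 6000 rpm for 15 min, supernatant analysed by LC/MS. Ketanserin run as assay control. Performed by a contract lab.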

Mus musculus [10] = experiment: Hypoglycemic activity in 6 hrs fasted normal lean C57BL/6 mouse assessed as reduction in blood glucose level at 100 mg/kg, ig pretreated for 2 hrs followed by glucose challenge and measured up to 90 mins post glucose challenge starting from 120 mins prior to […] by IPGTT; type: functional, organism-based; conditions: time 210.0 min
Outline: (§4)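 C57BL/6 mice (male, 8-10 weeks, n=6 per group) fasted 6 h, then given compound or vehicle intragastrically. Two hours later, 20% glucose was injected i.p. at 2 g/kg. Tail-vein glucose read by glucometer at -120, 0, 20, 40, 60 and 90 min, and net AUC calculated. Doses were 25, 50 and 100 mg/kg.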

Mus musculus [11] = experiment: Hypoglycemic activity in 6 hrs fasted ig dosed normal lean C57BL/6 mouse assessed as improved glucose tolerance pretreated for 2 hrs followed by glucose challenge and measured up to 90 mins post glucose challenge starting from 120 mins prior to […] by IPGTT; type: functional, organism-based; conditions: dose 25-100 mg/kg, time 210.0 min; outline: as §4
Mus musculus [12] = experiment: Antihyperglycemic activity in db/db mouse assessed as reduction in fasting blood glucose level at 100 mg/kg, ig administered once daily for 2 to 6 weeks; type: functional, organism-based; conditions: time 2-6 weeks
Outline: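 db/db mice, 5 weeks old, grouped by matching baseline blood glucose and body weight. Dosed intragastrically once daily at 100 mg/kg in 0.5% methylcellulose; vehicle-treated db/db and db/m mice served as controls. Body weight and fasting blood glucose measured weekly. Serum ALT and AST measured after 10 weeks. Data given as mean ± SEM.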

Mus musculus [13] = species: Mus musculus; experiment: Improvement in lipid homeostasis in db/db mouse assessed as effect on serum triglyceride level; type: functional, organism-based
[14] = Toxicity in C57BL/6 mouse assessed as change in gross morphology of heart at 50 to 200 mg/kg, ig administered for 4 weeks; type: organism-based; conditions: in vivo, po, 672 h, dose 50-200 mg/kg
Outline: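 Male C57BL/6 mice (6 per group) given 50, 100 or 200 mg/kg intragastrically daily for 4 weeks. Saline-perfused hearts were weighed and examined for gross morphology, with representative hearts chosen by similar body weight. Heart weight was expressed relative to body weight and to tibia length.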

[15] = Induction of cardiac hypertrophy in db/db mouse assessed as increase in cardiac glycogen accumulation at 100 mg/kg, ig administered for 10 weeks; type: organism-based; conditions: in vivo, po, 1680 h
Mus musculus [16] = experiment: Activation of AMPK in normal lean C57BL/6 mouse assessed as increase in phosphorylated ACC level in skeletal muscle at 100 mg/kg, ig administered for 4 weeks by Western blot analysis; type: functional, organism-based; conditions: Skeletal muscle tissue
Outline: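 Male C57BL/6 mice, 9 weeks old, dosed intragastrically once daily for 4 weeks alongside vehicle controls. Heart and skeletal muscle were homogenized in RIPA buffer with protease/phosphatase inhibitors and centrifuged at 10,600 g for 20 min. About 30 µg protein was blotted for p-AMPK and p-ACC and detected by ECL.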

- Activity (Homo sapiens): inactive
- remaining at 0.75 h [8]: 74%
- CLint scaled [9]: 152 mL/min/kg
SMILES: CC(C)(Oc1ccc(Cl)cc1)C(=O)Nc1ccc(OCc2ccc(C#N)cc2)cc1
- Activity (C2C12 [1]): Active
- Activity (C2C12 [2]): Dose-dependent effect
- Activity (HepG2 [3]): Active
- Activity (Huh-7): Active
- inhibition (INH) [4]: Not Active
- Activity (C2C12 [5]): inactive
- Activity (C2C12 [6]): Active
- Activity (A549): Non-Toxic
- Activity (HepG2 [7]): Toxic
- Activity (Mus musculus [10]): Active
- Activity (Mus musculus [11]): Dose-dependent effect
- Activity (Mus musculus [12]): Active
- Activity (Mus musculus [13]): inactive
- Activity [14]: Non-Toxic
- Activity [15]: Non-Toxic
- Activity (Mus musculus [16]): Active
